“Also recorded” adds a separate entry of the source. Structures can show the parent of a compound that is named as a salt. Where two headings read alike, the source gives them in different places.
Tests used:
Sm.5HTRL [1] = target: T1, Sm.5HTRL (Schistosoma mansoni, UniProt A0A173FEI8); assay: Sm.5HTRL cAMP luminescence; type: cell-based; conditions: for Emax: read-out: Sm.5HTRL Emax (normalized to 5-HT)
T1 sequence (A0A173FEI8 1-547): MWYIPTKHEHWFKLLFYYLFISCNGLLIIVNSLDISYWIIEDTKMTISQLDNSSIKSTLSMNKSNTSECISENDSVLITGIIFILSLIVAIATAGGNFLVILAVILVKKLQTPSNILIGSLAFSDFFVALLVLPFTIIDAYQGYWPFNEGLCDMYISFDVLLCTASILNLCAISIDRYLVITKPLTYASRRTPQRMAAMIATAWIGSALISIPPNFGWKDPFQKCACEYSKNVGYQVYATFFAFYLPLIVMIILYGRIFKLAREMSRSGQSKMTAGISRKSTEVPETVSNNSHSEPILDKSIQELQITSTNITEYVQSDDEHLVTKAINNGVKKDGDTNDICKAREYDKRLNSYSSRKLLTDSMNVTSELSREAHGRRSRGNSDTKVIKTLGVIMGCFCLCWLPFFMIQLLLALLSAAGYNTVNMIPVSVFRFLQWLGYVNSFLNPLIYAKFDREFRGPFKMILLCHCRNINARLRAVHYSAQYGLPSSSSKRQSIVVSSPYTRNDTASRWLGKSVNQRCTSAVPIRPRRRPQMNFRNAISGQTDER
In short: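 HEK-293 cells stably carrying the GloSensor-22F cAMP reporter and codon-optimised Sm.5HTRL (pcDNA3.1), selected with hygromycin (200 μg/mL) and G418 (400 μg/mL), plated 2.5x10^4 cells/well the day before. Assay buffer was HBSS/HEPES (20 mM, pH 7.4), 0.1% BSA, D-luciferin 1 mg/mL. Cells were equilibrated 1 h at room temperature, then IBMX 200 μM for 30 min. Luminescence was read 45 min after test compound; Emax was taken relative to 5-HT.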

adult S. mansoni [2] = assay: Adult schistosome mobility assay, agonist; set-up: species or system Schistosoma mansoni; conditions: adult male worms ex vivo; for increase in worm movement: 5 min incubation
In short: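 Adult worms came from female Swiss Webster mice 49 days after infection with NMRI-strain cercariae. They were washed in RPMI 1640 with HEPES 25 mM, 5% heat-inactivated FBS and pen-strep, then cultured overnight at 37 °C/5% CO2. Males (4–5/well, 3 mL) were exposed to test compound for 5 min. Movement was filmed for 1 min at 4 frames/s and quantified by image analysis; mean ± standard error, ≥3 independent experiments.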

human 5-HT7 receptor = conditions: cited from earlier work
[3] = tested on: mammalian 5-HT7 receptors; conditions: cited from earlier work
Sm.5HTRL [4] = target: T1, Sm.5HTRL; assay: Sm.5HTRL cAMP luminescence; type: cell-based; conditions: for antagonist activity at Sm.5HTRL (in words): inhibition of 5-HT response, test compound up to 50 μM
In short: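 Sm.5HTRL/GloSensor-22F stable HEK-293 cells, 2.5x10^4/well, in HBSS/HEPES (20 mM, pH 7.4), 0.1% BSA, 1 mg/mL D-luciferin. After 1 h at room temperature, IBMX 200 μM was added for 30 min. Test compound was added and read 45 min, then 500 nM serotonin was added and luminescence read another 45 min. IC50 came from concentration-inhibition curves; Ki was estimated by Cheng-Prusoff.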

Sm.5HTRL [5] = target: T1, Sm.5HTRL; conditions: ref Chan et al., cited from earlier work
adult S. mansoni [6] = conditions: previous work; ref Chan et al., 2016c; cited from earlier work
adult S. mansoni [7] = assay: Adult schistosome mobility assay, antagonist; set-up: species or system Schistosoma mansoni; conditions: for inhibition of 5-HT evoked movement (in words): concentrations as high as 50 μM, serotonin 200 μM; for concentration inhibiting 5-HT evoked movement: 1 h incubation, then serotonin 200 μM
In short: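 Adult worms were recovered 49 days after cercarial infection of female Swiss Webster mice (NMRI strain parasite). They were kept overnight at 37 °C/5% CO2 in RPMI 1640 with HEPES 25 mM, 5% heat-inactivated FBS and pen-strep. Males (4–5/well) were incubated 1 h in test compound, then serotonin 200 μM was added. One-minute videos at 4 frames/s were analysed for movement; mean ± standard error, ≥3 independent experiments.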

[8] = tested on: HEK-293 cells expressing the GloSensor-22F reporter alone; assay: Counter-screen on parental GloSensor-22F cell line lacking Sm.5HTRL; type: cell-based; conditions: agonists at 10 μM
In short: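 Counter-screen used HEK-293 cells stably expressing the GloSensor-22F cAMP reporter without Sm.5HTRL, plated 2.5x10^4 cells/well the day before. Assay buffer was HBSS/HEPES (20 mM, pH 7.4), 0.1% BSA, 1 mg/mL D-luciferin. Cells were equilibrated 1 h at room temperature, then IBMX 200 μM added for 30 min. Test compound was added and luminescence read for 45 min.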

Sm.5HTRL [9] = target: T1, Sm.5HTRL; conditions: ref Chan et al., 2018; cited from earlier work
[10] = ref Bard et al., 1993, Shen et al.
[11] = pKi, estimated using the Cheng-Prusoff equation, inhibition of 500 nM 5-HT

NCCc1c[nH]c2ccc(Br)cc12 [5-Bromotryptamine]
agonist activity at Sm.5HTRL (in words) (Sm.5HTRL [1]): partial agonist activity

NCCc1c[nH]c2ccc(C(N)=O)cc12 [5-Carboxamidotryptamine]
effect on worm movement (in words) (adult S. mansoni [2]): did not stimulate movement
activity at human 5-HT7 receptor (in words) (human 5-HT7 receptor; ref Plassat et al., 1993): full agonists
activity at mammalian 5-HT7 receptors (in words) [3, 10]: potent full agonists
agonist activity at Sm.5HTRL (in words) (Sm.5HTRL [1]; listed as 5-CT): inactive

C=CCN(CC=C)CCc1c[nH]c2ccc(OC)cc12 [5-MeO-DALT, N,N-diallyl-5-methoxytryptamine]
agonist activity at Sm.5HTRL (in words) (Sm.5HTRL [1]): inactive

COc1ccc2[nH]cc(CCN(C)C)c2c1 [5-MeO-DMT, 5-methoxy-N,N-dimethyltryptamine]
agonist activity at Sm.5HTRL (in words) (Sm.5HTRL [1]): inactive

COc1ccc2[nH]cc(CCN)c2c1 [5-methoxytryptamine]
effect on worm movement (in words) (adult S. mansoni [2]): stimulated movement
effect on worm movement (in words) (adult S. mansoni [2]; listed as 5-MeOT): potently stimulated movement
activity at human 5-HT7 receptor (in words) (human 5-HT7 receptor; ref Plassat et al., 1993): full agonists
activity at mammalian 5-HT7 receptors (in words) [3, 10]: potent full agonists
agonist activity at Sm.5HTRL (in words) (Sm.5HTRL [1]; listed as 5-MeOT): inactive; also recorded: did not potently activate

Cc1ccc2[nH]cc(CCN)c2c1 [5-methyltryptamine]
effect on worm movement (in words) (adult S. mansoni [2]): stimulated movement, but only at high concentrations in the hundreds of micromolar
agonist activity at Sm.5HTRL (in words) (Sm.5HTRL [1]): partial agonist activity

CCCN1CCc2cccc3c2[C@H]1Cc1ccc2c(c1-3)OCO2 [(-)-MDO-NPA hydrochloride]
Ki (Sm.5HTRL [4]; [11]): 100 nM

COc1cc2c(cc1O)C[C@H]1c3c(cc(O)c(OC)c3-2)CCN1C [Boldine]
antagonist activity at Sm.5HTRL (in words) (Sm.5HTRL [4]): potent antagonists
activity at Sm.5HTRL (in words) (Sm.5HTRL [5]; 2016a): Sm.5HTRL antagonists

CN(C)CCc1c[nH]c2ccc(O)cc12 [Bufotenine]
EC50 (Sm.5HTRL [1]): 2400 ± 200 nM
Emax (Sm.5HTRL [1]): 99 ± 34%

COc1ccc2c(c1OC)CN1CCc3cc4c(cc3[C@@H]1C2)OCO4 [Canadine]
antagonist activity at Sm.5HTRL (in words) (Sm.5HTRL [4]): loss of activity; also recorded: inactive

COc1cc2c(cc1OC)C1Cc3ccc(OC)c(OC)c3CN1CC2 (centres unmarked) [D,L Rotundine]
Ki (Sm.5HTRL [4]): 63.1 nM
activity at Sm.5HTRL (in words) (Sm.5HTRL [5]; 2016c, listed as D/L-rotundine): antagonist
activity at Sm.5HTRL (in words) (Sm.5HTRL [5]; 2016c, listed as rotundine): potent antagonists
effect on movement of adult worms (in words) (adult S. mansoni [6]): inhibited movement of adult worms

COc1cc2c(cc1OC)[C@H]1Cc3ccc(OC)c(OC)c3CN1CC2 [D-Rotundine]
antagonist activity at Sm.5HTRL (in words) (Sm.5HTRL [4]): inactive
inhibition of 5-HT evoked movement (in words) (adult S. mansoni [7]): no inhibition

COc1cc2c(cc1OC)-c1c(OC)c(OC)cc3c1[C@H](C2)N(C)CC3 [D-glaucine]
antagonist activity at Sm.5HTRL (in words) (Sm.5HTRL [4]): potent antagonists
Ki (Sm.5HTRL [4]; [11]): 158 nM
activity at Sm.5HTRL (in words) (Sm.5HTRL [5]; 2016a): Sm.5HTRL antagonists

CN(C)CCc1c[nH]c2ccccc12 [DMT, N,N-Dimethyltryptamine]
effect on worm movement (in words) (adult S. mansoni [2]): no effect on worm movement
agonist activity at Sm.5HTRL (in words) (Sm.5HTRL [1]): inactive

COc1cc2cc3c4c(cc(OC)c(OC)c4c2cc1OC)CCN3C [Dehydroglaucine]
antagonist activity at Sm.5HTRL (in words) (Sm.5HTRL [4]): inactive

COc1cc2c3c(c1OC)-c1ccccc1C[C@H]3N(C)CC2 [L-Nuciferine]
antagonist activity at Sm.5HTRL (in words) (Sm.5HTRL [4]): potent antagonists
Ki (Sm.5HTRL [4]; [11]): 79.4 nM
activity at Sm.5HTRL (in words) (Sm.5HTRL [5]; 2016a): potent antagonists; also recorded: Sm.5HTRL antagonists

COc1cc2c(cc1OC)[C@@H]1Cc3ccc(OC)c(OC)c3CN1CC2 [L-Rotundine]
antagonist activity at Sm.5HTRL (in words) (Sm.5HTRL [4]): active
concentration inhibiting 5-HT evoked movement (adult S. mansoni [7]): ≥ 1 µM

COc1ccc(CC2c3cc(OC)c(OC)cc3CCN2C)cc1OC (centres unmarked) [Laudanosine]
antagonist activity at Sm.5HTRL (in words) (Sm.5HTRL [4]): None of these showed any inhibition

CNCCc1c[nH]c2ccccc12 [N-Methyltryptamine]
agonist activity at Sm.5HTRL (in words) (Sm.5HTRL [1]): inactive

CNCCc1c[nH]c2ccc(O)cc12 [N-methylserotonin]
effect on worm movement (in words) (adult S. mansoni [2]): full agonist
increase in worm movement (adult S. mansoni [2]): 252 ± 9%
activity at mammalian 5-HT7 receptors (in words) ([3]; ref Powell et al., 2008): full agonist
EC50 (Sm.5HTRL [1]): 154 ± 11 nM
Emax (Sm.5HTRL [1]): 113 ± 28%

COc1cc2c(cc1OC)-c1cc3ccc(OC)c(OC)c3c[n+]1CC2 [Palmatine]
antagonist activity at Sm.5HTRL (in words) (Sm.5HTRL [4]): inactive
inhibition of 5-HT evoked movement (in words) (adult S. mansoni [7]): no inhibition

COc1ccc(C(=O)c2nccc3cc(OC)c(OC)cc23)cc1OC [Papaveraldine]
antagonist activity at Sm.5HTRL (in words) (Sm.5HTRL [4]): None of these showed any inhibition

COc1ccc(Cc2nccc3cc(OC)c(OC)cc23)cc1OC [Papaverine]
antagonist activity at Sm.5HTRL (in words) (Sm.5HTRL [4]): None of these showed any inhibition

CC1CCN(CC[C@H]2CCCN2S(=O)(=O)c2cccc(O)c2)CC1 [SB-269970]
activity at Sm.5HTRL (in words) (Sm.5HTRL [5]; 2016c): inactive

NCCc1c[nH]c2ccc(O)cc12 [Serotonin]
activity in cells expressing the GloSensor-22F reporter alone (in words) [8]: not observed
increase in worm movement (adult S. mansoni [2]): 224 ± 17%
EC50 (Sm.5HTRL [1]): 94 ± 18 nM

c1cc2c(c3c1CC1c4cc5c(cc4CCN1C3)OCO5)OCO2 (centres unmarked) [Tetrahydrocoptisine]
antagonist activity at Sm.5HTRL (in words) (Sm.5HTRL [4]): loss of activity
antagonist activity at Sm.5HTRL (in words) (Sm.5HTRL [4]; listed as tetrahydrocopsitine): inactive

NCCc1c[nH]c2ccccc12 [Tryptamine]
agonist activity at Sm.5HTRL (in words) (Sm.5HTRL [1]): negligible activity

COc1cc2c3c(c1O)-c1ccccc1CC3N(C)CC2 (centres unmarked) [compound 785177]
concentration inhibiting 5-HT evoked movement (adult S. mansoni [7]): 1 to 10 µM

COc1cc2c(cc1OC)CN1CCc3cc(OC)c(OC)cc3[C@@H]1C2 [d-Xylopinine]
antagonist activity at Sm.5HTRL (in words) (Sm.5HTRL [4]): decreased potency
times less potent than rotundine at Sm.5HTRL (Sm.5HTRL [4]; relative to rotundine): ~10

COc1cc2c3c(cc4ccccc4c3c1OC)N(C)CC2 [dehydronuciferine]
antagonist activity at Sm.5HTRL (in words) (Sm.5HTRL [4]): inactive

CN1C[C@H](C(=O)N[C@]2(C)O[C@@]3(O)[C@@H]4CCCN4C(=O)[C@H](Cc4ccccc4)N3C2=O)C=C2c3cccc4[nH]cc(c34)C[C@H]21 [ergotamine]
activity at human 5-HT7 receptor (in words) (human 5-HT7 receptor; ref Wacker et al., 2013): potent antagonist
activity at Sm.5HTRL (in words) (Sm.5HTRL [9]): full agonist

COc1cc2c3c(c1OC)-c1cc4c(cc1CC3N(C)CC2)OCO4 (centres unmarked) [nantenine]
antagonist activity at Sm.5HTRL (in words) (Sm.5HTRL [4]): potent antagonists

From article PMC6287472 (International Journal for Parasitology: Drugs and Drug …, 2018)
